Compounds with a hit are over-represented: about 2.4% of the library has one in this group of screens.
Jurkat NFkB inh – inhibitors of induced NF-kB luciferase reporter, primary screen, TCR NF-kB activation inhibitor project, cell-based, luminescence, uHTS | Jurkat, PMA/ionomycin-induced NF-kB luciferase reporter | inhibition, % at 4 µM | 330,000 tested, 0.53% active; in the data active = inhibition above about 50%
NR2E3 ag-1 – inhibitors of NR2E3-RetCOR corepressor binding, primary screen, NR2E3 agonist project, biochemical, TR-FRET, GST-NR2E3, biotin-RetCOR; 1536-well; inhibition of corepressor binding, % at 4.78 µM; 320,000 tested, 0.12% active; AID 2300, 2010;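 active = percent inhibition above the cutoff of mean plus 3 SD of all tested compounds, set per screening campaign, cut at about 20% in these data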;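 also: 0% = DMSO wells and 100% = biotin wells as full block of FRET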
Target sequence (Q9Y5X4 whole entry, looked up): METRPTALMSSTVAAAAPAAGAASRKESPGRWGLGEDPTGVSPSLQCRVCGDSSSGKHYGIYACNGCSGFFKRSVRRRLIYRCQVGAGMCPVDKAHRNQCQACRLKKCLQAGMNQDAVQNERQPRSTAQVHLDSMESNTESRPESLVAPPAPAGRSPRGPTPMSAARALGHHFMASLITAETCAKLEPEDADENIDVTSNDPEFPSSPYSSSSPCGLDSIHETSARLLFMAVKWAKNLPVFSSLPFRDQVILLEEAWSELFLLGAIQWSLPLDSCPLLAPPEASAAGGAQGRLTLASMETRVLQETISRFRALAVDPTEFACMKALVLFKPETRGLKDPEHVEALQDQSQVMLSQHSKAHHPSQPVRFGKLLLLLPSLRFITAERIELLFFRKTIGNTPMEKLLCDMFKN
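System: GST-tagged NR2E3 plus biotinylated RetCOR corepressor; Amount: 1.35 nM GST-tagged NR2E3 final; Dosing: single nominal compound dose of 4.8 µM; Schedule: 5 h incubation at 4 °C; Technique: TR-FRET with europium anti-GST and streptavidin-D2, 340 nm excitation; Controls: biotin wells as high control, 0.6% DMSO wells as low control.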
MPTP inh – mitochondrial permeability transition pore inhibitors, primary screen, biochemical, isolated mouse mitochondria, absorbance; Ca2+ swelling absorbance, 30 min; inhibition, % at 10 µM; 360,000 tested, 1.4% active; AID 602449, 2012;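 active = inhibition of 50% or more, scaled per plate between neutral and stimulator controls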;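 also: 0% = DMSO wells given calcium and 100% = 1 mM EGTA wells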
aDG glyco up – activators of alpha-DG glycosylation, primary screen, uHTS, Pro5-aDG cells, AlphaScreen | alpha-DG glycosylation AlphaScreen (IIH6); 0% Pro5, 100% B10-LARGE cell signal | activation, % at 10 µM | 360,000 tested, 0.22% active | AID 624168, 2012;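 active = activation of at least 8% versus controls, or a plate z-score of at least 8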;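 also: Pro5 are CHO cells carrying HIG-tagged alpha-DG that lacks glycosylation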
697 NFkB inh – inhibitors of PMA/ionomycin-induced NF-kB reporter, 697 cells, primary screen, B-cell NF-kB inhibitor project, cell-based, luminescence, uHTS | 330,000 tested, 0.33% active | AID 435022, 2010 | inhibition, % at 4 µM | 697 B-cell NF-kB luciferase reporter, 16 h; in the data active = inhibition above about 35%
NR2E3 ag-2 – NR2E3 agonists in two-hybrid cells, primary screen, cell-based, luminescence, CHO-S, Gal4-NCOR/VP16-NR2E3 | 360,000 tested, 0.35% active | Photoreceptor-specific nuclear receptor (Homo sapiens), Q9Y5X4 | inhibition of corepressor binding, % at 3.98 µM | AID 602229, 2012 | luciferase;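 active = inhibition above the mean of all tested compounds plus 3 SD, cut at about 70% in these data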;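 also: 0% = DMSO with NR2E3 transfected cells and 100% = cells lacking NR2E3 construct; higher means lower luciferase signal from less NR2E3 corepressor binding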
NR2E3 ag conf – NR2E3 agonist confirmation in cells, cell-based, luminescence, CHO-S two-hybrid; shares compounds with NR2E3 ag-2; CHO-S mammalian two-hybrid NR2E3-NCOR, luciferase luminescence; inhibition, % at 3.98 µM; 2,300 tested, 51% active;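 active = average inhibition above a cutoff equal to the mean inhibition of all tested compounds plus one SD, cut at about 70% in these data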;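 also: 0% = DMSO in NR2E3 cells and 100% = DMSO in cells lacking NR2E3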
GAL4-VP16 luc – GAL4-VP16 reporter modulators, confirmation, counter-screen for NR2E3 agonist project, cell-based, luminescence, CHO-S, high throughput | inhibition, % at 3.98 µM | CHO-S GAL4-VP16 luciferase reporter | 2,300 tested, 29% active | AID 624379, 2012 | shares compounds with NR2E3 ag-2;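 active = mean inhibition above a cutoff equal to the average over all tested compounds plus one standard deviation, cut at about 70% in these data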;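 also: luciferase from a UAS reporter driven by GAL4-VP16 transactivation; 0% = DMSO with VP16-transfected cells and 100% = DMSO with cells lacking VP16; higher means less reporter light so more repression of VP16 activity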
MPTP counter – fluorescence retest of MPTP screen hits in isolated mitochondria, single concentration; inhibition, % at 10 µM; AID 624504, 2012; membrane potential, Rhodamine 123 fluorescence; 5,000 tested, 78% active; shares compounds with MPTP inh; in the data active = inhibition above about 22%;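 also: 0% = DMSO vehicle and 100% = positive control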
* marks the source's active call; other numbers are inactive results; / = not tested or not shown.

SMILES | Jurkat NFkB inh | NR2E3 ag-1 | MPTP inh | aDG glyco up | 697 NFkB inh | NR2E3 ag-2 | NR2E3 ag conf | GAL4-VP16 luc | others
CCOC(=O)[C@]12Cc3cc(C)ccc3[C@H]1N(C1CCCCC1)C(=O)c1cc(OC)ccc12 | / | / | -2 | 0 | / | 95* | 99* | 43
N#CC(C#N)=NNc1ccc(-n2ccc(C(F)(F)F)n2)cc1 | 10 | 2 | 78* | 0 | 0 | 96* | 18 | 68 | MPTP counter=82*
C[C@@H]1CN([C@@H](C)CO)C(=O)CCCn2cc(nn2)CO[C@H]1CN(C)C(=O)Oc1ccc2ccccc2c1 | / | / | -1 | 0 | / | -20 | / | /
CC(C)[C@H](NC(=O)N1C[C@H]2C[C@@H](C1)c1cccc(=O)n1C2)C(=O)Nc1ccccc1F | 1 | 0 | 3 | 0 | 15 | -13 | / | /
CC(C)c1ccc(-n2c(O)c(C=NCCN3CCNCC3)c(=O)[nH]c2=S)cc1 | -4 | 4 | -1 | 0 | 7 | 18 | / | /
CC(=O)c1cn(Cc2ccccc2F)c2ccccc12 | 38 | / | 73* | 1 | 11 | 83* | 90* | 75* | MPTP counter=70*
COC(=O)C1=C(c2cc3ccccc3s2)C[C@@H]2CC[C@H]1N2C(=O)N1CCOCC1 | 31 | 3 | 0 | 0 | -14 | -35 | / | /
NC(=S)c1cn(C2OC(CO)C(O)C2O)c2ncnc(N)c12 (stereo not drawn) | / | 0 | -2 | 0 | / | 103* | 98* | 88*
COCCCNP1(=O)OCC(C)([N+](=O)[O-])CO1 (stereo not drawn) | / | / | 0 | 0 | / | 20 | / | /
O=c1cccc2n1CC1CC2CN(Cc2cccc(Cl)c2Cl)C1 (stereo not drawn) | -6 | 1 | -3 | 0 | 4 | -23 | / | /
CCC(C)NC(=O)CCC(=O)OC1O[C@H]2OC3(C)CC[C@H]4[C@H](C)CCC(C1C)C24OO3 (stereo partly drawn) | / | / | 3 | 1 | / | 103* | 97* | 75*
COc1cc2c(cc1OC)[C@H]1C(=O)c3ccc4c(c3O[C@H]1CO2)C[C@@H](C(C)(C)O)O4 | 3 | / | 4 | 0 | -17 | 31 | / | /
Oc1c(Cl)c(Cl)c(Cl)c(Cl)c1Cl | -6 | -3 | 73* | 0 | 5 | 98* | 99* | 92* | MPTP counter=88*
CC1=CC2OC3CC4OC(=O)C=CC=CC(C(C)O)OCC(O)C(C)CC(=O)OCC2(CC1O)C4(C)C31CO1 (stereo not drawn) | / | / | -1 | 0 | / | 101* | 100* | 99*
CCC(=NCCOc1ccc(Cl)cc1)c1c(O)n(C)c(=O)n(C)c1=O | 15 | 0 | 96* | 2 | -24 | 79* | 96* | 83* | MPTP counter=90*
COc1cc2c(cc1OC)C1C(=O)c3ccc4c(c3OC1CO2)CC(C(C)C)O4 (stereo not drawn) | / | / | 103* | 2 | / | 102* | 96* | 94* | MPTP counter=88*
CN(C)c1ccc(/C=C/c2cc[n+](C)c3ccccc23)cc1 | / | / | 75* | 1 | / | 61 | 77* | 38 | MPTP counter=66*
CC1=CC2OC3CC4OC(=O)C=CC=CC(=O)OCCC(C)C(O)C(=O)OCC2(CC1O)C4(C)C31CO1 (stereo not drawn) | / | / | 0 | 0 | / | 99* | 100* | 99*
CCC(C)C(NC(=O)CCCNC(=O)CCC(=O)OC1O[C@H]2OC3(C)CC[C@H]4[C@H](C)CCC(C1C)C24OO3)C(=O)O (stereo partly drawn) | 7 | 2 | -1 | 1 | 14 | 95* | 94* | 71*
S=C1CN=C(c2ccccc2)c2cc(Cl)ccc2N1 | 2 | 2 | 0 | 0 | -13 | 1 | / | /
C#CCOC(=O)C1=CCCN(C)C1 | 6 | 2 | 0 | 0 | 9 | -31 | / | /
CC(=O)OC1C(O)C(C)OC(OC2C(OC(=O)C3CCC4C(C3)OC3(CC(OC(=O)/C=C/c5ccccc5)C(C)CO3)C43CO3)OC(C)C(O)C2OC(C)=O)C1O (stereo not drawn) | / | / | -1 | 0 | / | 103* | 99* | 99*
COc1cc(C)c(CN2CC=C(c3ccc(F)cc3)CC2)cc1C | -15 | 3 | 0 | 0 | -22 | -19 | / | /
Cc1cc(C)cc(N2C(=O)NC(=O)/C(=C\c3cccn3-c3ccc(Cl)cc3)C2=O)c1 | 13 | 5 | 4 | 0 | 24 | -6 | / | /
COC(=O)C(C)Oc1cc(C)cc2oc(=O)c3c(c12)CCCC3 (stereo not drawn) | -12 | -1 | 2 | 0 | 2 | -38 | / | /
SMILES | Jurkat NFkB inh | NR2E3 ag-1 | MPTP inh | aDG glyco up | 697 NFkB inh | NR2E3 ag-2 | NR2E3 ag conf | GAL4-VP16 luc | others
CCC(=NCCN1CCCCC1)c1c(O)n(C)c(=O)n(C)c1=O | 13 | 1 | 0 | 0 | 23 | -13 | / | /
CC(=O)OC1(C)CC(C)C(=O)C(C(O)CC2CC(=O)NC(=O)C2)C1 (stereo not drawn) | / | / | 0 | 4 | / | 105* | 99* | 99*
CC(=O)OC1CC(OC2C(O)CC(OC3C(O)CC(OC4CCC5(C)C(CCC6C5CCC5(C)C(C7=CC(=O)OC7)CCC65O)C4)OC3C)OC2C)OC(C)C1OC1OC(CO)C(O)C(O)C1O (stereo not drawn) | / | / | -1 | 0 | / | -9 | / | /
COC(=O)C1=C(c2ccc3ccccc3c2)C[C@@H]2CC[C@H]1N2C(=O)N1CCC(C)CC1 | 8 | 1 | 6 | 0 | 11 | -25 | / | /
CCCCC12CNCC(C)(CNC1)C2=O | -8 | -3 | 2 | 0 | 17 | 19 | / | /
CC(=O)OC(C)(C)/C=C/C(=O)C(C)(O)C1C(O)CC2(C)C3CC=C4C(CC(O)C(=O)C4(C)C)C3(C)C(=O)CC12C (stereo not drawn) | / | / | -1 | 1 | / | 63 | 80* | 48
